Published values from different studies.
Lines come from different studies, so protocols differ.
Target: D(1A) dopamine receptor (DRD1, Homo sapiens, UniProt P21728)

Structure (SMILES) | assay | measurement | value
C[C@@H]1Cc2ccccc2N1C(=O)NCCCCN(C)[C@@H]1Cc2cccc3[nH]c(=O)n(c23)C1 | ligand displacement, radioligand | Ki | > 10000 nM
CCCCOc1c(O)cc(Br)c2c1CN1CCc3cc(OCC(F)F)c(O)cc3[C@@H]1C2 | cAMP, antagonist, TR-FRET | IC50 | 318 nM
O=C1c2ccccc2CCN1CCCCN1CCN(c2ccccn2)CC1 | cell-free assay, radioligand | Ki | 1660 nM
CCOCc1nc(O)c(-c2nnc(Cc3ccc(Cl)cn3)o2)c(O)c1-c1c(OC)cccc1OC | ligand displacement, radioligand | IC50 | > 30000 nM
CCCOc1cc2c(cc1O)[C@@H]1Cc3c(Br)cc(O)c(OCC(F)F)c3CN1CC2 | cAMP, antagonist, TR-FRET | IC50 | 1450 nM
COc1ccc2c(c1)C(=O)N(CCCN1CCN(c3ccccc3OC)CC1)C2 | cell-free assay, radioligand | Ki | 6220 nM
CN(CCCCNC(=O)c1cc2ccccc2[nH]1)[C@@H]1Cc2cccc3[nH]c(=O)n(c23)C1 | ligand displacement, radioligand | Ki | > 7900 nM
CCCCN1CCC(COC(=O)c2ccc(N)c(OCF)c2)CC1 | cell-free assay, radioligand | Ki | > 10000 nM
O=C1c2ccccc2CCN1CCCCN1CCN(c2cccc(Cl)c2Cl)CC1 | cell-free assay, radioligand | Ki | 511 nM
CCCOc1cc2c(cc1O)[C@@H]1Cc3c(Br)cc(O)c(OCC(F)(F)F)c3CN1CC2 | cAMP, antagonist, TR-FRET | IC50 | 248 nM
